Where two headings read alike, the source gives them in different places.
Columns and labels:
[1] = system: LoVo colon cancer xenograft; assay: Xenograft tumor growth, SMI combined with 5FU, 14-day treatment; type: in vivo, Balb/c nude mice; conditions: compared to vehicle treated group; SMI 10 mL/kg/day, 5FU 15 mg/kg/3 days i.p., 14 days
LoVo xenografts = assay: Xenograft tumor growth, SMI or Rd combined with 5FU, 20-day treatment; type: in vivo, Balb/c mice; conditions: compared to vehicle + saline; SMI 10 mL/kg/day, Rd 5 mg/kg/day, 5FU 15 mg/kg/3 days i.p., 20 days
Outline: (§1)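 LoVo-xenograft mice with all tumors above 50 mm3 were dosed i.p. for 20 days: 10 mL/kg/day, 5 mg/kg/day, and/or 5FU 15 mg/kg every 3 days. Body weight and tumor axes were recorded daily; tumor volume = 1/2 × a × b². Tumors were resected after treatment. Weight change was read after 17 days; mean ± SEM.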

[2] = Mice body weight in the 5FU combination study; type: in vivo, Balb/c mice harboring LoVo xenografts; conditions: 5FU 15 mg/kg/3 days i.p.; 17-day treatment
Outline: as §1

[3] = type: in vivo, mice harboring xenograft tumors; conditions: after intraperitoneal injection of Rb1, Rc, or Rd; data not shown
[4] = type: in vivo, Balb/c nude mice harboring LoVo xenografts; conditions: for Cmax / Tmax: Balb/c nude, mouse, plasma, ip; for AUC0–∞ in plasma relative to those of Re, Rg1, Rg3 and Ro: after single or multiple SMI administration
Outline: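 Male LoVo-xenograft nude mice (6 weeks old) received 10 mL/kg i.p., either once or daily for 8 days. Blood (~0.1 mL) was drawn from the oculi chorioideae vein into heparin tubes between 5 min and 96 h after the last dose, 5 mice per time point. Plasma was spun at 8000 rpm for 5 min and extracted with methanol. AUC0–∞ and the multiple/single ratio were derived.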

[5] = type: in vivo, Balb/c nude mice harboring LoVo xenografts; conditions: 8-day vs single SMI 10 mL/kg/day i.p.
[6] = Constituent ratio of ginsenosides in SMI, plasma, tumor and endothelial cells; type: in vivo, Balb/c nude mice harboring LoVo xenografts; conditions: 20 min after 15-day SMI treatment
Outline: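 Tissues were sampled 20 min after the last dose of a 15-day i.p. course. Tumors were digested 1 h in DMEM with collagenase I (2 mg/mL) and DNase I (0.1 mg/mL), then strained through 40 μm mesh. CD31+ cells were enriched with PE anti-mouse CD31 and anti-PE magnetic particles, with purity checked by CD45/viability flow cytometry; n = 3. Each ratio = concentration of the constituent / summed eight ginsenosides.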

VEGF = assay: ELISA of VEGF secretion in tumors; type: in vivo, Balb/c mice harboring LoVo xenografts; conditions: 15 days i.p.; SMI, Rd-H 5 mg/kg, Rb1, Rg1; vs vehicle
Outline: (§2)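 Mice received test compound i.p. for 15 days. Tumors were harvested 20 min after the final dose and homogenized in RIPA buffer. VEGF and FGF were quantified by ELISA kit and normalized to protein content measured by BCA assay. Compared with vehicle.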

FGF = assay: ELISA of FGF secretion in tumors; type: in vivo, Balb/c mice harboring LoVo xenografts; conditions: 15 days i.p.; SMI, Rd-H 5 mg/kg, Rb1, Rg1; vs vehicle
Outline: as §2

Compound	Suppression of tumor growth [1] [%]	Suppression of tumor growth (LoVo xenografts) [%]	Suppression of the increase of mice body weight [2] [%]	Detection in plasma or tumor tissues [3]	Cmax ([4]; 10 mL/kg) [ng/mL]	Tmax ([4]; 10 mL/kg) [h]	Cmax ([4]; 10 mL/kg/day) [ng/mL]	Tmax ([4]; 10 mL/kg/day) [h]	AUC0–∞ in plasma relative to those of Re, Rg1, Rg3 and Ro [4]	AUC0–∞ ratio Multiple/Single in tumors [5]	Constituent ratio in TECs [6] [%]	Constituent ratio in plasma [6] [%]	Constituent ratio in tumor tissues [6] [%]	Reduction of the secretion of VEGF in tumors (VEGF) [%]	Suppression of the secretion of FGF in tumors (FGF) [%]
O=c1[nH]cc(F)c(=O)[nH]1 [5FU, 5-fluorouracil]	49.0	17	65												
CC(C)=CCC[C@](C)(O[C@@H]1O[C@H](CO)[C@@H](O)[C@H](O)[C@H]1O)[C@H]1CC[C@]2(C)[C@@H]1[C@H](O)C[C@@H]1[C@@]3(C)CC[C@H](O)C(C)(C)[C@@H]3CC[C@]12C [CK, compound K]				neither Rg3 nor CK could be detected											
CC(C)=CCC[C@](C)(O[C@@H]1O[C@H](CO[C@@H]2O[C@H](CO)[C@@H](O)[C@H](O)[C@H]2O)[C@@H](O)[C@H](O)[C@H]1O)[C@H]1CC[C@]2(C)[C@@H]1[C@H](O)C[C@@H]1[C@@]3(C)CC[C@H](O[C@@H]4O[C@H](CO)[C@@H](O)[C@H](O)[C@H]4O[C@@H]4O[C@H](CO)[C@@H](O)[C@H](O)[C@H]4O)C(C)(C)[C@@H]3CC[C@]12C [Rb1, ginsenoside Rb1]					20600	1	49400	2	more than 20 times	1.64	14.9	34.5	21.9	15	99
CC(C)=CCC[C@](C)(O[C@@H]1O[C@H](CO[C@@H]2O[C@@H](CO)[C@H](O)[C@H]2O)[C@@H](O)[C@H](O)[C@H]1O)[C@H]1CC[C@]2(C)[C@@H]1[C@H](O)C[C@@H]1[C@@]3(C)CC[C@H](O[C@@H]4O[C@H](CO)[C@@H](O)[C@H](O)[C@H]4O[C@@H]4O[C@H](CO)[C@@H](O)[C@H](O)[C@H]4O)C(C)(C)[C@@H]3CC[C@]12C [Rc]					7800	4	16900	2	more than 20 times	5.67					
